High-throughput results (PubChem BioAssay)
Compounds with a hit are over-represented: about 1% of the library has one in this group of screens.
Xi reactivation = reactivates the inactive X chromosome in mouse fibroblasts; 360,000 compounds, 0.055% hits; XiGFP mouse fibroblasts, % GFP-positive cells imaging, 3 d; cells co-treated with 5-aza-dC sensitizer; scaled so ellipticine positive control = 100%; AID 743238; activation, % at 7.58 µM;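 active means mean normalized replicate activation at least 10% and every replicate at or above 10%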;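 further: 0% = median of on-plate neutral control wells and 100% = ellipticine 6 µM median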
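System: 68-5-11 XiGFP fibroblast line | Buffer or medium: DMEM containing 5-aza-dC | Compound: Single point | Times: Compounds 3 days, fix/stain 15 min at room temperature | Benchmarks: Positive control ellipticine, 6 µM final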
GAA850 FXN act = activators of GAA850 frataxin (FXN) promoter | HEK293 lucGAA850 FXN promoter luciferase reporter, 24 h; percent of 10 µM SAHA response | activation, % at 6 µM | 360,000 compounds, 0.56% hits;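 active means activation above the average of all compounds screened plus 3 SD, cutoff fixed separately per campaign, cut at about 7.5% in these data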;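 further: 0% = DMSO wells and 100% = 10 µM SAHA wells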
GSIS activator = primary screen for activators of insulin secretion dependent on glucose, INS-1E cells, GLuc reporter luminescence | INS-1E GLuc reporter insulin secretion, 2-3 h | activation, % at 16.6 µM | 370,000 compounds, 0.61% hits | AID 743287;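 active means lowest replicate activation of at least 40%, so every replicate reaches that level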;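 further: 0% = median of neutral control wells and 100% = median of IBMX positive control wells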
CaV13 FRET inh = Disruptors of the CACNA1D IQ motif to Ca2+-dependent inactivation inhibitor domain association, primary screening, Förster resonance energy transfer in intact living …; inhibition, % at 12.3 µM; 340,000 compounds, 0.098% hits; AID 743397; HEK cells, CFP/YFP FRET ICDI-IQ, plate reader, 10 min; percent FRET-ratio fall versus neutral wells;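 active means mean replicate inhibition of at least 30% and at least 1% of replicates passing that level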;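 further: 0% = median of the neutral control wells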
An asterisk follows results filed as active.

Results for CO[C@H]1CN(C)C(=O)c2cc(NS(C)(=O)=O)ccc2OC[C@H](C)N(S(C)(=O)=O)C[C@@H]1C ?
Xi reactivation: 0.4; GSIS activator: 30.9

Results for CCOC(=O)C1CCCN(C(=O)C2COc3ccccc3O2)C1 (configuration not stated) ?
Xi reactivation: 0.1; GAA850 FXN act: -1.0; GSIS activator: 41.7*; CaV13 FRET inh: -5.7

Results for CC(C)(C)c1cc(OC(=O)C2CCCC2)ccc1O ?
Xi reactivation: 0.2; GAA850 FXN act: 2.6; GSIS activator: 39.8; CaV13 FRET inh: -10.0

What do the screens show for `CC(=O)N(C)C[C@@H]1Oc2ccc(N(C)C)cc2C(=O)N(C)C[C@@H]1C`?
Xi reactivation: 0.2; GSIS activator: 10.8

How did Nc1c(C(=O)c2ccccc2)oc2ccc(Br)cc12 do in these assays?
GAA850 FXN act: 3.8; CaV13 FRET inh: -4.3

How did CCCCNC(=O)c1cc(-c2ccc(OC)cc2)on1 do in these assays?
GAA850 FXN act: 1.2; CaV13 FRET inh: -8.6

What do the screens show for `O=C(NCC1CCCO1)C1CCC(N2C(=O)c3ccccc3C2=O)CC1` (configuration not stated)?
GAA850 FXN act: 3.7; GSIS activator: 80.6*; CaV13 FRET inh: -5.1

How did CNC(=O)C[C@H]1CC[C@@H]2[C@H](COc3ccc(NC(=O)c4ccccc4Cl)cc3C(=O)N2C)O1 do in these assays?
Xi reactivation: 0.4; GSIS activator: 0.1

What do the screens show for `FC(F)(F)c1cc(CCN2CCNC[C@@H]2c2ccccc2)cc(C(F)(F)F)c1`?
Xi reactivation: 0.1; GAA850 FXN act: -0.6; GSIS activator: 114.6*; CaV13 FRET inh: -10.9

How did CCCOc1c(Br)cc(C2C3=C(CCCC3=O)N(C)C3=C2C(=O)CCC3)cc1OC do in these assays?
Xi reactivation: -0.1; GAA850 FXN act: 0.4; GSIS activator: -18.4; CaV13 FRET inh: active

Results for CNC(=O)C[C@@H]1CC[C@@H]2[C@H](COc3ccc(NC(=O)Nc4cc(C)cc(C)c4)cc3C(=O)N2C)O1 ?
Xi reactivation: 0.2; GSIS activator: 3.3

What do the screens show for `O=[N+]([O-])c1cccc(-c2nnc3cccc(Cl)n23)c1`?
Xi reactivation: 0.3; GAA850 FXN act: 0.8; GSIS activator: 51.9; CaV13 FRET inh: -6.5

How did COc1ccc2c3c([nH]c2c1)[C@@H](CO)N(C(=O)C1CCCC1)CC31CN(C)C1 do in these assays?
Xi reactivation: 0.3; GSIS activator: -0.9

What do the screens show for `COc1ccccc1CNC(=O)COC(=O)c1cc(C)nc2ccccc12`?
Xi reactivation: 0.0; GAA850 FXN act: -1.2; GSIS activator: 48.5*; CaV13 FRET inh: -2.6

How did Cc1ccc(S(=O)(=O)N2CCN(C(=O)COC(=O)c3ccc(C(C)(C)C)cc3)CC2)c(C)c1 do in these assays?
Xi reactivation: 0.3; GAA850 FXN act: 0.4; GSIS activator: -4.6; CaV13 FRET inh: -10.8

How did O=C(C[C@H]1CC[C@@H]2[C@H](COC[C@@H](O)CN2Cc2nccs2)O1)NCc1ccc(Oc2ccccc2)cc1 do in these assays?
Xi reactivation: 0.0; GSIS activator: 2.1

How did COc1cc(OC)c2c3c(c(C4CCCCC4)nc2c1)CCC3 do in these assays?
Xi reactivation: 0.0; GAA850 FXN act: 1.4; GSIS activator: 266.3*; CaV13 FRET inh: -11.0

Results for Cn1c(N)c(C(=O)Nc2ccc3ccccc3c2)sc1=S ?
GAA850 FXN act: 6.6; GSIS activator: 85.9*; CaV13 FRET inh: -8.8

How did COc1ccc(C#Cc2ccc([C@@H]3[C@@H](CO)N4CCCCN(Cc5ccccc5F)C[C@@H]34)cc2)cc1 do in these assays?
Xi reactivation: 0.3; GSIS activator: 95.3*

How did O=C(NCC1OCCc2ccccc21)c1ccc(NC(=O)c2cccc(Br)c2)cc1 (configuration not stated) do in these assays?
Xi reactivation: 0.1; GAA850 FXN act: -3.8; GSIS activator: 253.1*; CaV13 FRET inh: -3.5

Results for Cc1cccc(C(=O)NNC(=O)c2ccc(-c3ccccc3)cc2)c1 ?
GAA850 FXN act: -0.3; GSIS activator: 99.3*; CaV13 FRET inh: -5.0

Results for CCOC(=O)CCS(=O)(=O)c1nc(-c2ccccc2)cc(C(F)(F)F)n1 ?
GAA850 FXN act: 4.3

Results for C=CCn1c(=NC(=O)c2cc(Cl)sc2Cl)sc2cc(S(N)(=O)=O)ccc21 ?
Xi reactivation: 0.0; GAA850 FXN act: -2.3; GSIS activator: 43.7*; CaV13 FRET inh: -4.9
